From ChEMBL document CHEMBL1123878, “Potential antitumor agents. 50. In vivo solid-tumor activity of derivatives of N-[2-(dimethylamino)ethyl]acridine-4-carboxamide” (J Med Chem, 1987)
Blank lines part the entries; values can stand above or below the molecule they belong to. Calls of active or inactive are those of the source. No cut-off for these calls is given here.

What was measured:
HCT-8 = test: Inhibition of human colon tumor (HCT-8) cell growth in culture; type: functional, cell-based
Summary of the method: (§1)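 IC50 is the drug concentration, in nM, that inhibits growth of the cultured cell line by 50%.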

[1] = Lipophilicity index (Rm) (HPLC); type: physicochemical
[2] = Selectivity ratio of IC50 of HCT to IC50 of L1210 cell lines; type: functional
P388 [3] = test: Percentage increase in life span of compound-treated, tumor bearing animals compared to non treated, tumor-bearing controls when treated at the optimal dose of 150 mg/kg/day intraperitoneally; type: functional; conditions: Mus musculus, P388, ip; route intraperitoneal
L1210 = test: Inhibition murine leukemia L1210 cell growth in culture; type: functional, cell-based; conditions: Mus musculus; summary of the method: as §1
[4] = tested on: Lewis lung carcinoma cell line; test: (§2) Percentage increase in life span of tumor bearing animals compared to non treated, tumor-bearing controls when treated at the optimal dose of 150 mg/kg/day intraperitoneally; type: functional; conditions: Mus musculus, ip, route intraperitoneal
P388 [5] = test: as §2; type: functional; conditions: Mus musculus, P388, ip; route intraperitoneal
P388 [6] = test: (§3) Percentage increase in life span of tumor bearing animals compared to non treated, tumor-bearing controls when treated at the optimal dose of 30 mg/kg/day intraperitoneally; type: functional; conditions: Mus musculus, P388, ip; route intraperitoneal
[7] = tested on: Lewis lung carcinoma cell line; test: as §3; type: functional; conditions: Mus musculus, ip, route intraperitoneal
P388 [8] = test: Percentage increase in life span of tumor bearing animals compared to non treated, tumor-bearing controls when treated at the optimal dose of 225 mg/kg/day ip (P388); type: functional; conditions: Mus musculus, route intraperitoneal
[9] = tested on: Lewis lung carcinoma cell line; test: Percentage increase in life span of tumor bearing animals compared to non treated, tumor-bearing controls when treated at the optimal dose of 150 mg/kg/day ip (LL); type: functional; conditions: Mus musculus
[10] = tested on: Lewis lung carcinoma cell line; test: Percentage increase in life span of tumor bearing animals compared to non treated, tumor-bearing controls when treated at the optimal dose of 45 mg/kg/day intraperitoneally; type: functional; conditions: Mus musculus, ip, route intraperitoneal
[11] = Base strength is expressed as pKa, determined in water at 25 degrees Centigrade by spectrophotometric method.; type: physicochemical
P388 [12] = test: (§4) Percentage increase in life span of tumor bearing animals compared to non treated, tumor-bearing controls when treated at the optimal dose of 65 mg/kg/day intraperitoneally; type: functional; conditions: Mus musculus, P388, ip; route intraperitoneal
[13] = tested on: Lewis lung carcinoma cell line; test: Percentage increase in life span of tumor bearing animals compared to non treated, tumor-bearing controls when treated at the optimal dose of 100 mg/kg/day intraperitoneally; IA denotes inactive; type: functional, organism-based; conditions: Mus musculus
Summary of the method: (§5)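 Drug was given ip in 0.1 mL 30% v/v ethanol/water. For P388, 10^6 cells were inoculated ip and dosing was on days 1, 5 and 9, with >20% significant. For Lewis lung, 10^6 cells were inoculated iv and dosing was on days 5, 9 and 13, with >40% significant. The read-out is % lifespan increase over untreated controls.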

P388 [14] = test: Percentage increase in life span of tumor bearing animals compared to non treated, tumor-bearing controls when treated at the optimal dose of 225 mg/kg/day intraperitoneally; IA denotes inactive; type: functional, organism-based; conditions: Mus musculus; summary of the method: as §5
P388 [15] = test: (§6) Percentage increase in life span of tumor bearing animals compared to non treated, tumor-bearing controls when treated at the optimal dose of 100 mg/kg/day intraperitoneally; type: functional; conditions: Mus musculus, P388, ip; route intraperitoneal
[16] = tested on: Lewis lung carcinoma cell line; test: as §6; type: functional; conditions: Mus musculus, ip, route intraperitoneal
P388 [17] = test: (§7) Percentage increase in life span of tumor bearing animals compared to non treated, tumor-bearing controls when treated at the optimal dose of 65 mg/kg/day intraperitoneally; IA denotes inactive; type: functional, organism-based; conditions: Mus musculus; summary of the method: as §5
[18] = tested on: Lewis lung carcinoma cell line; test: as §7; type: functional, organism-based; conditions: Mus musculus; summary of the method: as §5
P388 [19] = test: Percentage increase in life span of tumor bearing animals compared to non treated, tumor-bearing controls when treated at the optimal dose of 66 mg/kg/day intraperitoneally; type: functional; conditions: Mus musculus, P388, ip; route intraperitoneal
P388 [20] = test: Percentage increase in life span of tumor bearing animals compared to non treated, tumor-bearing controls when treated at the optimal dose of 100 mg/kg/day ip (P388); type: functional; conditions: Mus musculus, route intraperitoneal
[21] = tested on: Lewis lung carcinoma cell line; test: as §4; type: functional; conditions: Mus musculus, ip, route intraperitoneal
P388 [22] = test: Percentage increase in life span of tumor bearing animals compared to non treated, tumor-bearing controls when treated at the optimal dose of 4.5 mg/kg/day intraperitoneally; type: functional; conditions: Mus musculus, P388, ip; route intraperitoneal
[23] = tested on: Lewis lung carcinoma cell line; test: Percentage increase in life span of tumor bearing animals compared to non treated, tumor-bearing controls when treated at the optimal dose of 4.5 mg/kg/day intraperitoneally; IA denotes inactive; type: functional, organism-based; conditions: Mus musculus; summary of the method: as §5

SMILES: Cc1cccc2nc3c(C(=O)NCCN(C)C)cccc3cc12.Cl.Cl.O.O
IC50 (HCT-8): 980 nM | Rm [1]: -0.12 | Ratio [2]: 7 | ILS at 150 mg/kg/day (P388 [3]): 61% | IC50 (L1210): 140 nM | ILS at 150 mg/kg/day [4]: 60%

SMILES: CN(C)CCCNC(=O)c1cccc2cc3ccccc3nc12.Cl.Cl
IC50 (HCT-8): 2900 nM | Rm [1]: -0.1 | Ratio [2]: 7.8 | IC50 (L1210): 370 nM | ILS at 150 mg/kg/day (P388 [5]): 118% | ILS at 150 mg/kg/day [4]: 84%

SMILES: Cc1cccc2cc3cccc(C(=O)NCCN(C)C)c3nc12.Cl.Cl
IC50 (HCT-8): 54 nM | Rm [1]: -0.17 | Ratio [2]: 12.6 | ILS at 30 mg/kg/day (P388 [6]): 87% | ILS at 30 mg/kg/day [7]: 120% | IC50 (L1210): 4.3 nM

SMILES: CN(C)CCCCCNC(=O)c1cccc2cc3ccccc3nc12.Cl
IC50 (HCT-8): 1800 nM | Rm [1]: 0.12 | Ratio [2]: 4 | ILS at 225 mg/kg/day (P388 [8]): 34% | IC50 (L1210): 450 nM | ILS at 150 mg/kg/day ([9]; route intraperitoneal): 83%

SMILES: COc1cccc2cc3cccc(C(=O)NCCN(C)C)c3nc12.Cl
IC50 (HCT-8): 180 nM | Rm [1]: -0.31 | Ratio [2]: 15 | ILS at 45 mg/kg/day [10]: 54% | IC50 (L1210): 12 nM | pKa [11]: 3.87 | ILS at 65 mg/kg/day (P388 [12]): 70%

Rm [1]: -0.21 | IC50 (L1210): 12700 nM
SMILES: Cc1ccc2cc3ccccc3nc2c1C(=O)NCCN(C)C.Cl.Cl
ILS [13]: inactive | ILS (P388 [14]): inactive

SMILES: COc1cc(C(=O)NCCN(C)C)c2nc3ccccc3cc2c1.Cl.Cl
IC50 (HCT-8): 720 nM | ILS at 100 mg/kg/day (P388 [15]): 99% | ILS at 100 mg/kg/day [16]: 105% | Rm [1]: -0.13 | Ratio [2]: 24 | IC50 (L1210): 30 nM | pKa [11]: 3.34

SMILES: COc1ccc2cc3cccc(C(=O)NCCN(C)C)c3nc2c1.Cl.Cl
IC50 (HCT-8): 470 nM | ILS at 100 mg/kg/day [16]: 85% | Rm [1]: -0.47 | Ratio [2]: 2.2 | IC50 (L1210): 210 nM | pKa [11]: 4.59

IC50 (HCT-8): 620 nM | Rm [1]: -0.27 | IC50 (L1210): 240 nM
SMILES: CNCCNC(=O)c1cccc2cc3ccccc3nc12.Cl.Cl
ILS (P388 [17]): inactive | ILS [18]: inactive | Ratio [2]: 2.6

SMILES: CN(C)CCNC(=O)c1cccc2cc3ccccc3nc12.Cl.Cl
ILS at 66 mg/kg/day (P388 [19]): 91% | IC50 (HCT-8): 900 nM | Rm [1]: -0.2 | Ratio [2]: 8.6 | IC50 (L1210): 105 nM | pKa [11]: 3.54

SMILES: CN(C)CCCCCCNC(=O)c1cccc2cc3ccccc3nc12.Cl
IC50 (HCT-8): 1960 nM | Rm [1]: 0.28 | Ratio [2]: 3.6 | ILS at 100 mg/kg/day (P388 [20]): 32% | IC50 (L1210): 550 nM | ILS [9]: inactive

SMILES: COc1cccc2nc3c(C(=O)NCCN(C)C)cccc3cc12.Cl
IC50 (HCT-8): 520 nM | ILS at 100 mg/kg/day (P388 [15]): 128% | ILS at 100 mg/kg/day [16]: 66% | Rm [1]: -0.12 | Ratio [2]: 9 | IC50 (L1210): 58 nM | pKa [11]: 3.82

SMILES: COc1ccc(C(=O)NCCN(C)C)c2nc3ccccc3cc12.Cl.Cl
IC50 (HCT-8): 115 nM | Rm [1]: -0.13 | Ratio [2]: 13.1 | ILS at 30 mg/kg/day (P388 [6]): 205% | IC50 (L1210): 8.8 nM | pKa [11]: 3.81

SMILES: CCN(CC)CCNC(=O)c1cccc2cc3ccccc3nc12.Cl.Cl
Rm [1]: 0.17 | IC50 (L1210): 630 nM | ILS at 150 mg/kg/day (P388 [5]): 61% | ILS at 150 mg/kg/day [4]: 62%

SMILES: CN(C)CCNC(=O)c1cccc2cc3ccc(Cl)cc3nc12.Cl
IC50 (HCT-8): 350 nM | Rm [1]: -0.06 | Ratio [2]: 54 | IC50 (L1210): 6.4 nM | ILS at 65 mg/kg/day [21]: 91%

SMILES: CN(C)CCNC(=O)c1cccc2c(N)c3ccccc3nc12
IC50 (HCT-8): 55 nM | ILS at 4.5 mg/kg/day (P388 [22]): 98% | ILS [23]: inactive | Rm [1]: -1.11 | Ratio [2]: 3.7
